Data on eight molecules can be found in paper PMC9168489 (Proceedings of the National Academy of Sciences of the …, 2022).

Where no end group is shown, it is not given here.

The test system of one data set is HTRA1 Asn311Ala. Description: Tau digest with loop L3 mutant Asn311Ala. In kind it is biochemical, human. The settings on record: 50 µM peptide. In a few lines:
(§1)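 HTRA1 loop L3 point mutants were assayed by tau digestion, with or without 50 µM test peptides derived from the CAPN2 C terminus, to measure mutant activity.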

In the next data set the test system is HTRA3. Briefly: Tau digest with HTRA3. The format is biochemical, human. The settings on record: 0.5 µM HTRA3, 5 µM tau, 50 µM peptide, 50 mM Tris pH 8.0, 37 °C.
The subject of another data set is HTRA2. Description: Tau digest with HTRA2. In kind it is biochemical, human. The settings on record: 0.5 µM HTRA2, 5 µM tau, 50 µM peptide, 50 mM Tris pH 8.0, 37 °C.
A further data set concerns HTRA1 Lys305Ala. Description: Tau digest with loop L3 mutant Lys305Ala. The format is biochemical, human. The settings on record: 50 µM peptide. Summed up:
as §1

The subject of data set [1] is HTRA1. Briefly: Soluble tau digest with HTRA1. In kind it is biochemical, human. Conditions: SDS-PAGE; for activation of HTRA1 by CAPN2: 0.5 µM HTRA1, 5 µM tau, 50 mM Tris pH 8.0, 37 °C, CAPN2 titration.
Data set [2] deals with tau fibrils. Description: Proteolysis of tau fibrils. In kind it is biochemical. Conditions: 2.5 µM tau fibrils, 2.5 µM HTRA1/HTRA1-CAPN2, 37 °C, 50 mM Tris HCl pH 8.
The next data set deals with HTRA1 (human) (UniProt Q92743). Description: ITC. On the technique in general: Isothermal titration calorimetry measures the heat released or taken up as one component is titrated into another.
For the next data set, the system named is HTRA1ΔPDZ. Description: Soluble tau digest with HTRA1ΔPDZ. In kind it is biochemical, human. Conditions: 50 µM peptide, 0.5 µM protease, 5 µM tau, 50 mM Tris pH 8.0, 37 °C; SDS-PAGE. Summed up:
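Soluble tau (5 µM) digested by 0.5 µM protease (HTRA1ΔPDZ run alongside full-length HTRA1) in 50 mM Tris pH 8.0 at 37 °C. Peptides derived from the CAPN2 C terminus were added at 50 µM, with a no-peptide control. Samples were taken at several time points and tau cleavage was followed by SDS-PAGE.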

The subject of data set [3] is tau fibrils. Description: Sedimentation assay of tau fibrils. In kind it is biochemical. Conditions: no Ca^2+, ultracentrifugation. Summed up:
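Tau fibrils were incubated with HTRA1SA alone, the HTRA1SA–CAPN2 complex, CAPN2 alone, or no protein, then ultracentrifuged. Total sample taken before centrifugation, pellet and supernatant fractions were resolved by SDS-PAGE and stained with Coomassie.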

In a further data set the test system is HTRA1 (HEK293 cells). Briefly: Coimmunoprecipitation of HTRA1 with CAPN2. The format is cell-based, human. The settings on record: HEK293 lysates; Strep or Myc beads; n = 3.
The target in data set [4] is HTRA1. Briefly: ITC of HTRA1SA and CAPN2CA. In kind it is binding, human. The settings on record: 500 µM HTRA1SA in syringe titrated to 10 µM CAPN2CA, 50 mM bicine, 150 mM NaCl pH 9.0, 37 °C.
Data set [5] deals with tau fibrils. The settings on record: in the presence of Ca^2+; cited from earlier work.
For another data set, the system named is tau. Briefly: Soluble tau digest with CAPN2 alone. In kind it is biochemical. Conditions: buffers without Ca^2+. Summed up:
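5 µM soluble tau was incubated with 0.5 µM CAPN2 in 50 mM Tris HCl, pH 8, at 37 °C. Aliquots were withdrawn at set time points and analysed by SDS-PAGE.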

Regarding LISWLSFSDL, in the data set with HTRA1 Asn311Ala, the “activation of HTRA1 Asn311Ala” value was “still allowed activation”. For the same molecule, the “effect on HTRA3 activity” value in the data set on HTRA3 is listed as “activated HTRA3 strongly”. The “effect on HTRA2 activity” value in the data set on HTRA2 is “HTRA2 weakly”. Moreover, in the data set with HTRA1 Lys305Ala, the “activation of HTRA1 Lys305Ala” value is recorded as “still allowed activation”.

With “HTRA1–CAPN2 complexes: hetero-oligomeric complex consisting of the cysteine protease calpain 2 (CAPN2) and HTRA1”, in the data set with HTRA1 [1] (5 µM tau, 0.5 µM HTRA1, 0.5 µM CAPN2, 37 °C, 50 mM Tris HCl pH 8), the “degradation of soluble tau” value was “degradation of soluble tau was improved”. In addition, the “proteolysis of tau fibrils” value in the data set on tau fibrils [2] is “a slight decrease of HTRA1 activity”.

Molecule “CFD peptide, carboxyl terminus of complement factor D” registered a Kd with HTRA1 (human) of 4 µM.

On to LISWLCFSVL, for which, in the data set on HTRA1ΔPDZ, the “activation of HTRA1ΔPDZ by peptides” value was “not activated”.

As for LISWLSDSEL, in the data set on HTRA1ΔPDZ, the “activation of HTRA1ΔPDZ by peptides” value is “activated wild-type but not HTRA1ΔPDZ”.

B1: CAPN2: CAPN2 heterodimer consists of a cysteine protease and a regulatory subunit (protein, UniProt P17655 20-700; P04632 1-268, looked up)
Calpain-2 catalytic subunit: SHDRAIKYLNQDYEALRNECLEAGTLFQDPSFPAIPSALGFKELGPYSSKTRGIEWKRPTEICADPQFIIGGATRTDICQGALGDCWLLAAIASLTLNEEILARVVPLNQSFQENYAGIFHFQFWQYGEWVEVVVDDRLPTKDGELLFVHSAEGSEFWSALLEKAYAKINGCYEALSGGATTEGFEDFTGGIAEWYELKKPPPNLFKIIQKALQKGSLLGCSIDITSAADSEAITFQKLVKGHAYSVTGAEEVESNGSLQKLIRIRNPWGEVEWTGRWNDNCPSWNTIDPEERERLTRRHEDGEFWMSFSDFLRHYSRLEICNLTPDTLTSDTYKKWKLTKMDGNWRRGSTAGGCRNYPNTFWMNPQYLIKLEEEDEDEEDGESGCTFLVGLIQKHRRRQRKMGEDMHTIGFGIYEVPEELSGQTNIHLSKNFFLTNRARERSDTFINLREVLNRFKLPPGEYILVPSTFEPNKDGDFCIRVFSEKKADYQAVDDEIEANLEEFDISEDDIDDGFRRLFAQLAGEDAEISAFELQTILRRVLAKRQDIKSDGFSIETCKIMVDMLDSDGSGKLGLKEFYILWTKIQKYQKIYREIDVDRSGTMNSYEMRKALEEAGFKMPCQLHQVIVARFADDQLIIDFDNFVRCLVRLETLFKIFKQLDPENTGTIELDLISWLCFSVL
Calpain small subunit 1: MFLVNSFLKGGGGGGGGGGGLGGGLGNVLGGLISGAGGGGGGGGGGGGGGGGGGGGTAMRILGGVISAISEAAAQYNPEPPPPRTHYSNIEANESEEVRQFRRLFAQLAGDDMEVSATELMNILNKVVTRHPDLKTDGFGIDTCRSMVAVMDSDTTGKLGFEEFKYLWNNIKRWQAIYKQFDTDRSGTICSSELPGAFEAAGFHLNEHLYNMIIRRYSDESGNMDFDNFISCLVRLDAMFRAFKSLDKDGTGQIQVNIQEWLQLTMYS
Turning to B1, the “tau fibril dissociation (solubilization)” value in the data set with tau fibrils [3] (equimolar amounts, SDS-PAGE and Coomassie) is “Partial fibril dissociation”. Besides, the “co-sedimentation with tau fibrils” value in the data set with tau fibrils [3] is “co-sedimentation of CAPN2 and fibrils”. For the same molecule, the “coimmunoprecipitation with HTRA1” value in the data set on HTRA1 (HEK293 cells) is given as “complex formation was supported by coimmunoprecipitations”. This molecule displayed an equilibrium dissociation constant (Kd) on HTRA1 [4] of 4 µM. In addition, the “proteolysis of tau fibrils by CAPN2” value in the data set with tau fibrils [5] is reported as “proteolyzes fibrils”. Moreover, the “activation of HTRA1 by CAPN2” value with HTRA1 [1] was “improved activation of HTRA1 by CAPN2 compared to the isolated C-terminal decapeptide”. Also, in the data set on tau, the “digestion of tau by CAPN2” value is recorded as “does not digest tau”.

B2: CAPN2CA (protein)
chain 1: SHDRAIKYLNQDYEALRNECLEAGTLFQDPSFPAIPSALGFKELGPYSSKTRGIEWKRPTEICADPQFIIGGATRTDICQGALGDAWLLAAIASLTLNEEILARVVPLNQSFQENYAGIFHFQFWQYGEWVEVVVDDRLPTKDGELLFVHSAEGSEFWSALLEKAYAKINGCYEALSGGATTEGFEDFTGGIAEWYELKKPPPNLFKIIQKALQKGSLLGCSIDITSAADSEAITFQKLVKGHAYSVTGAEEVESNGSLQKLIRIRNPWGEVEWTGRWNDNCPSWNTIDPEERERLTRRHEDGEFWMSFSDFLRHYSRLEICNLTPDTLTSDTYKKWKLTKMDGNWRRGSTAGGCRNYPNTFWMNPQYLIKLEEEDEDEEDGESGCTFLVGLIQKHRRRQRKMGEDMHTIGFGIYEVPEELSGQTNIHLSKNFFLTNRARERSDTFINLREVLNRFKLPPGEYILVPSTFEPNKDGDFCIRVFSEKKADYQAVDDEIEANLEEFDISEDDIDDGFRRLFAQLAGEDAEISAFELQTILRRVLAKRQDIKSDGFSIETCKIMVDMLDSDGSGKLGLKEFYILWTKIQKYQKIYREIDVDRSGTMNSYEMRKALEEAGFKMPCQLHQVIVARFADDQLIIDFDNFVRCLVRLETLFKIFKQLDPENTGTIELDLISWLCFSVL
chain 2: MFLVNSFLKGGGGGGGGGGGLGGGLGNVLGGLISGAGGGGGGGGGGGGGGGGGGGGTAMRILGGVISAISEAAAQYNPEPPPPRTHYSNIEANESEEVRQFRRLFAQLAGDDMEVSATELMNILNKVVTRHPDLKTDGFGIDTCRSMVAVMDSDTTGKLGFEEFKYLWNNIKRWQAIYKQFDTDRSGTICSSELPGAFEAAGFHLNEHLYNMIIRRYSDESGNMDFDNFISCLVRLDAMFRAFKSLDKDGTGQIQVNIQEWLQLTMYS
In the case of B2, the “activation of HTRA1 by CAPN2” value in the data set on HTRA1 [1] is reported as “dose-dependent activation of HTRA1”.

B3: CCNH peptide, carboxyl terminus of cyclin H (peptide)
peptide: EWTDDDLVESL
modifications: not fully specified
For B3, in the data set with HTRA1 (human), the Kd turned out to be 40 µM.

As usually defined, the Kd is a measure of binding affinity in units of concentration. Low readings indicate higher affinity, high ones lower affinity.
